In PMC3582904 (International Journal of Oncology, 2012):
Like-named read-outs stand apart in the source and are kept apart here. Marks after values point to notes of the source that are not given here.

What was measured:
[1] = patients with advanced non-small cell lung, breast, colon, and pancreatic cancers; diarrhea, nausea, asthenia, rash, anorexia; cited from earlier work
[2] = cited from earlier work
EHMES-10 cells [3] = format: in vivo, SCID mice; details: thoracic tumors, day 30; for expression of p27kip1 and 89 kDa cleaved PARP (western blot of tumors): 30 mg/kg U0126, 25 mg/kg LY294002 or combination
How it was run: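 Thoracic tumors were excised on day 30 from SCID mice given i.p. test compounds twice weekly in 40% DMSO/PBS. Paraffin sections were immunostained for phospho-ERK1/2, phospho-Akt and p27kip1 (Envision method, Fuchsin+ chromogen). Tumor homogenates were lysed in Tris/NaCl/Triton/NaF/Na3VO4 buffer, cleared at 15,000 × g, separated on 7.5–15% gels and immunoblotted.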

MSTO211H cells [4] = assay: WST-1 cell proliferation assay, MSTO211H; format: cell-based, human; details: 72 h, read-out: IC50 against MSTO211H cells
How it was run: (§1)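 Cells at 1×10^4 per well in RPMI-1640/10% FBS were exposed for 72 h to test compound at 20 to 200 μM, with DMSO final 1.0%. Vehicle controls received matching DMSO. WST-1 reagent was then added, and absorbance was read at 450 nm against a 690 nm reference. IC50 was taken from the dose-response; means ± SD.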

EHMES-10 cells [5] = assay: DNA fragmentation assay; format: cell-based, human; details: EHMES-10, single agent, 24 h, dose-dependent
How it was run: (§2)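 Apoptosis was scored after 24 h exposure to either MEK or PI3K inhibitor or their combination, in RPMI-1640/10% FBS with DMSO final 1.0%. Cytoplasmic histone-associated DNA fragments were quantified with the Cell Death Detection ELISA kit. Means ± SD, ANOVA with Dunnett's test.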

MSTO211H cells [6] = assay: Cell cycle analysis; format: cell-based, human; details: 24 h; for percentage of cells in sub-G1 phase compared to control: 80 μM each agent; for G1-phase population compared to control: 80 μM, P<0.05
How it was run: (§3)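 Cells grown in RPMI-1640 with 10% FBS at 37°C and 5% CO2 were exposed to 80 μM MEK inhibitor, 80 μM PI3K inhibitor or both for 24 h (DMSO final 1.0%). They were then trypsinized, and nuclei were stained with propidium iodide (CycleTest Plus kit). Phase profiles came from FACScan flow cytometry. Three independent runs; means ± SD, ANOVA with Dunnett's test.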

EHMES-10 cells [7] = assay: WST-1 cell proliferation assay, EHMES-10; format: cell-based, human; details: 72 h, read-out: IC50 against EHMES-10 cells
How it was run: as §1

EHMES-10 cells [8] = assay: Cell cycle analysis; format: cell-based, human; details: 24 h; for percentage of cells in sub-G1 phase compared to control: EHMES-10, 80 μM each agent; for G1-phase population compared to control: EHMES-10, 80 μM, P<0.05
How it was run: as §3

EHMES-10 cells [9] = assay: Western blot analysis of cultured EHMES-10 cells; format: cell-based, human; details: EHMES-10, 80 μM, 24 h
How it was run: (§4)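 Cultured cells received 80 μM MEK inhibitor and/or 80 μM PI3K inhibitor for 24 h. Lysates were cleared at 15,000 × g, 15 min, 4°C, resolved on 7.5–15% gels, transferred to nitrocellulose and immunoblotted; three independent experiments.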

MSTO211H cells [10] = assay: DNA fragmentation assay; format: cell-based, human; details: single agent, 24 h, dose-dependent
How it was run: as §2

MSTO211H cells [11] = assay: Western blot analysis of cultured MSTO211H cells; format: cell-based, human; details: 80 μM, 24 h
How it was run: as §4

[12] = Side effects in EHMES-10 cell-bearing SCID mice; format: in vivo; details: day 30, median (range)
EHMES-10 cells [13] = assay: Orthotopic implantation model, EHMES-10 cells in SCID mice; format: in vivo; details: for Pleural effusion Incidence / Thoracic tumor Incidence: day 30; for Pleural effusion Volume / Thoracic tumor Weight: day 30, median (range); for survival time compared to control group: P<0.01
How it was run: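 Male SCID mice aged 6–8 weeks received 3×10^6 EHMES-10 cells in PBS into the thoracic cavity. On day 7 they were randomized, […], to vehicle (40% DMSO in PBS), MEK inhibitor (20, 30, 40 mg/kg), PI3K inhibitor (12.5, 25, 50 mg/kg) or 30 + 25 mg/kg combined, given i.p. twice weekly. Mice were killed on day 30; tumor weighed, effusion volume measured. Medians (ranges), Mann-Whitney; survival by Kaplan-Meier/log-rank.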

[14] = 25 mg/kg LY294002, alone or with 30 mg/kg U0126
[15] = 30 mg/kg U0126, alone or with 25 mg/kg LY294002

Compound: O=C(NOCC1CC1)c1ccc(F)c(F)c1Nc1ccc(I)cc1Cl [CI-1040]
- toxicities in patients [1]: mild or moderate toxicities

Compound: O=c1cc(N2CCOCC2)oc2c(-c3ccccc3)cccc12 [LY294002]
- side effects ([2]; administration reduced to three days per week): side effects were not shown
- side effects ([2]; daily intraperitoneal 100 mg/kg, mice with ovarian cancer): body weight loss and dry skin
- Akt phosphorylation (western blot of tumors) (EHMES-10 cells [3]; [14]): inhibited
- phospho-Akt-positive tumor cells (immunohistochemistry) (EHMES-10 cells [3]; [14]): reduced
- expression of p27kip1 and 89 kDa cleaved PARP (western blot of tumors) (EHMES-10 cells [3]): increased
- IC50 (MSTO211H cells [4]; Homo sapiens, MSTO-211H): 29.9 µM
- apoptosis by DNA fragmentation analysis (EHMES-10 cells [5]): induced apoptosis
- percentage of cells in sub-G1 phase compared to control (MSTO211H cells [6]): significantly increased
- G1-phase population compared to control (MSTO211H cells [6]): significantly increased
- IC50 (EHMES-10 cells [7]; Homo sapiens): 20.7 µM
- percentage of cells in sub-G1 phase compared to control (EHMES-10 cells [8]): significantly increased
- G1-phase population compared to control (EHMES-10 cells [8]): significantly increased
- HIF1α and VEGF expression (EHMES-10 cells [9]): inhibited
- cyclin D1 expression (EHMES-10 cells [9]): decrease
- level of 89 kDa cleaved PARP (EHMES-10 cells [9]): increased
- levels of phospho-Bad and procaspase 3 (EHMES-10 cells [9]): decreased
- phosphorylation of Akt, p70S6K, S6 and GSK3β (EHMES-10 cells [9]): suppressed
- apoptosis by DNA fragmentation analysis (MSTO211H cells [10]): induced apoptosis
- level of 89 kDa cleaved PARP (MSTO211H cells [11]): increased
- levels of phospho-Bad and procaspase 3 (MSTO211H cells [11]): decreased
- ALT ([12]; 25 mg/kg i.p. twice/week): 19 (15–72) IU/l
- AST ([12]; 25 mg/kg i.p. twice/week): 46 (37–117) IU/l
- BUN ([12]; 25 mg/kg i.p. twice/week): 20.2 (17.9–23.0) mg/dl
- Cre ([12]; 25 mg/kg i.p. twice/week): 0.11 (0.06–0.20) mg/dl
- TP (serum total protein) ([12]; 25 mg/kg i.p. twice/week): 4.3 (3.9–5.6) g/dl
- Weight (body weight) ([12]; 25 mg/kg i.p. twice/week): 25.4 (24.4–26.3) g
- ALT ([12]; 50 mg/kg i.p. twice/week): 25 (16–42) IU/l
- AST ([12]; 50 mg/kg i.p. twice/week): 51 (46–92) IU/l
- BUN ([12]; 50 mg/kg i.p. twice/week): 21.0 (16.4–23.2) mg/dl
- Cre ([12]; 50 mg/kg i.p. twice/week): 0.09 (0.07–0.12)^a mg/dl
- TP (serum total protein) ([12]; 50 mg/kg i.p. twice/week): 4.4 (3.9–5.6) g/dl
- Weight (body weight) ([12]; 50 mg/kg i.p. twice/week): 24.4 (22.7–26.3) g
- Pleural effusion Incidence (EHMES-10 cells [13]; 25 mg/kg i.p. twice/week): 1/5
- Thoracic tumor Incidence (EHMES-10 cells [13]; 25 mg/kg i.p. twice/week): 3/5
- Pleural effusion Volume (EHMES-10 cells [13]; 25 mg/kg i.p. twice/week): 0 (0–10)^a μl
- Thoracic tumor Weight (EHMES-10 cells [13]; 25 mg/kg i.p. twice/week): 69.1 (0–481.6)^a mg
- survival time compared to control group (EHMES-10 cells [13]; 50 mg/kg i.p. twice a week): significantly prolonged
- Pleural effusion Incidence (EHMES-10 cells [13]; 50 mg/kg i.p. twice/week): 0/5
- Thoracic tumor Incidence (EHMES-10 cells [13]; 50 mg/kg i.p. twice/week): 2/5
- Pleural effusion Volume (EHMES-10 cells [13]; 50 mg/kg i.p. twice/week): 0 (−)^a μl
- Thoracic tumor Weight (EHMES-10 cells [13]; 50 mg/kg i.p. twice/week): 0 (0–41)^a mg

Compound: N#CC(=C(/N)Sc1ccccc1N)/C(C#N)=C(/N)Sc1ccccc1N [U0126]
- expression of p27kip1 and 89 kDa cleaved PARP (western blot of tumors) (EHMES-10 cells [3]): increased
- ERK1/2 phosphorylation (western blot of tumors) (EHMES-10 cells [3]; [15]): inhibited
- phospho-ERK1/2-positive tumor cells (immunohistochemistry) (EHMES-10 cells [3]; [15]): reduced
- IC50 (MSTO211H cells [4]; WST-1 assay): 39 µM
- apoptosis by DNA fragmentation analysis (EHMES-10 cells [5]): induced apoptosis
- percentage of cells in sub-G1 phase compared to control (MSTO211H cells [6]): significantly increased
- G1-phase population compared to control (MSTO211H cells [6]): significantly increased
- IC50 (EHMES-10 cells [7]; WST-1 assay): 66.8 µM
- percentage of cells in sub-G1 phase compared to control (EHMES-10 cells [8]): significantly increased
- G1-phase population compared to control (EHMES-10 cells [8]): significantly increased
- HIF1α and VEGF expression (EHMES-10 cells [9]): decreased
- cyclin D1 expression (EHMES-10 cells [9]): decrease
- level of 89 kDa cleaved PARP (EHMES-10 cells [9]): increased
- levels of phospho-Bad and procaspase 3 (EHMES-10 cells [9]): decreased
- phosphorylation of ERK1/2 and p90RSK (EHMES-10 cells [9]): blocked
- apoptosis by DNA fragmentation analysis (MSTO211H cells [10]): induced apoptosis
- cyclin D1 expression (MSTO211H cells [11]): decrease
- level of 89 kDa cleaved PARP (MSTO211H cells [11]): increased
- levels of phospho-Bad and procaspase 3 (MSTO211H cells [11]): decreased
- ALT ([12]; 30 mg/kg i.p. twice/week): 30 (20–60) IU/l
- AST ([12]; 30 mg/kg i.p. twice/week): 48 (44–64) IU/l
- BUN ([12]; 30 mg/kg i.p. twice/week): 22.2 (15.4–24.0) mg/dl
- Cre ([12]; 30 mg/kg i.p. twice/week): 0.10 (0.08–0.15) mg/dl
- TP (serum total protein) ([12]; 30 mg/kg i.p. twice/week): 4.3 (4.0–5.0) g/dl
- Weight (body weight) ([12]; 30 mg/kg i.p. twice/week): 24.1 (23.5–27.2) g
- ALT ([12]; 40 mg/kg i.p. twice/week): 45 (31–80) IU/l
- AST ([12]; 40 mg/kg i.p. twice/week): 75 (53–111) IU/l
- BUN ([12]; 40 mg/kg i.p. twice/week): 19.1 (15.3–22.1) mg/dl
- Cre ([12]; 40 mg/kg i.p. twice/week): 0.07 (0.05–0.12)^a mg/dl
- TP (serum total protein) ([12]; 40 mg/kg i.p. twice/week): 5.0 (4.4–6.6) g/dl
- Weight (body weight) ([12]; 40 mg/kg i.p. twice/week): 24.9 (23.3–25.9) g
- survival time compared to control group (EHMES-10 cells [13]; 30 mg/kg i.p. twice a week): significantly prolonged
- Pleural effusion Incidence (EHMES-10 cells [13]; 30 mg/kg i.p. twice/week): 1/5
- Thoracic tumor Incidence (EHMES-10 cells [13]; 30 mg/kg i.p. twice/week): 4/5
- Pleural effusion Volume (EHMES-10 cells [13]; 30 mg/kg i.p. twice/week): 0 (0–100)^a μl
- Thoracic tumor Weight (EHMES-10 cells [13]; 30 mg/kg i.p. twice/week): 31.3 (0–59.2)^a mg
- survival time compared to control group (EHMES-10 cells [13]; 40 mg/kg i.p. twice a week): significantly prolonged
- Pleural effusion Incidence (EHMES-10 cells [13]; 40 mg/kg i.p. twice/week): 0/5
- Thoracic tumor Incidence (EHMES-10 cells [13]; 40 mg/kg i.p. twice/week): 3/5
- Pleural effusion Volume (EHMES-10 cells [13]; 40 mg/kg i.p. twice/week): 0 (−)^a μl
- Thoracic tumor Weight (EHMES-10 cells [13]; 40 mg/kg i.p. twice/week): 14.6 (0–191.3)^a mg
